Measured values as given in ChEMBL document CHEMBL1136815, “Synthesis and in vitro evaluation of novel small molecule inhibitors of bacterial arylamine N-acetyltransferases (NATs)” (Bioorg Med Chem Lett, 2003).

Legend:
Design in all cases: species or system Mycolicibacterium smegmatis
[1] = In vitro inhibition of recombinant Mycobacterium smegmatis Arylamine N-Acetyltransferase (MSNAT) -catalyzed acetylation of isoniazid (INH)
Method in brief: (§1)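 Pure recombinant M. smegmatis NAT acetylating isoniazid with acetyl CoA as donor. Acetyl CoA hydrolysis rate followed with 5,5'-dithio-bis(2-nitrobenzoic acid), reading the thio-2-nitrobenzoic acid product spectrophotometrically at 412 nm. Half-maximal inhibitory concentration (IC50) taken from this rate.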

[2] = In vitro inhibition of recombinant Mycobacterium smegmatis N-Acetyltransferase (MSNAT) -catalyzed acetylation of isoniazid (INH).; method in brief: as §1
[3] = Inhibition constant of Mycobacterium smegmatis N-Acetyltransferase (MSNAT) -catalyzed acetylation with respect to isoniazid.
[4] = In vitro inhibition of recombinant Mycobacterium smegmatis Arylamine N-Acetyltransferase (MSNAT) -catalyzed acetylation of isoniazid (INH); not active; method in brief: as §1

| Structure (SMILES) | IC50 [1] [µM] | other results |
| --- | --- | --- |
| O=C1NC(=O)/C(=C2\CN(Cc3ccc(/C=C/c4ccccc4)cc3)S(=O)(=O)c3ccccc32)S1 | 29 | Ki [1]: 14 µM |
| O=C1NC(=O)/C(=C2\CN(Cc3ccc4ccccc4c3)S(=O)(=O)c3ccccc32)S1 | – | IC50 [2]: 78 µM; Ki [3]: 70 µM |
| O=C1NC(=O)/C(=C2\CN(Cc3ccccn3)S(=O)(=O)c3ccccc32)S1 | > 100 | – |
| O=C1NC(=O)/C(=C2\CN(Cc3ccccc3)S(=O)(=O)c3ccccc32)S1 | > 100 | – |
| C=C(C)CCN1C/C(=C2/SC(=O)NC2=O)c2ccccc2S1(=O)=O | > 100 | – |
| CN1C/C(=C2/SC(=O)NC2=O)c2ccccc2S1(=O)=O | > 100 | – |
| CCCCCCCCN1C/C(=C2/SC(=O)NC2=O)c2ccccc2S1(=O)=O | 61 | Ki [1]: 43 µM |
| O=C1NC(=O)/C(=C2\CN(Cc3ccc(-c4ccccc4)cc3)S(=O)(=O)c3ccccc32)S1 | 20 | Ki [1]: 14.4 µM |
| O=C1NC(=O)/C(=C2\CNS(=O)(=O)c3ccccc32)S1 | > 100 | – |
| O=C1CN(Cc2ccc3ccccc3c2)S(=O)(=O)c2ccccc21 | – | IC50 [4]: Not Active |
| O=C1NC(=O)/C(=C2\CN(CC3CC3)S(=O)(=O)c3ccccc32)S1 | > 100 | – |
| CCC(CC)CN1C/C(=C2/SC(=O)NC2=O)c2ccccc2S1(=O)=O | 92 | – |
| O=C1NC(=O)/C(=C2\CN(CCC3CCCCC3)S(=O)(=O)c3ccccc32)S1 | 82 | – |
| O=C1NC(=O)/C(=C2\CN(CC3CCCCC3)S(=O)(=O)c3ccccc32)S1 | 205 | – |
| CCCCCCCCCCN1C/C(=C2/SC(=O)NC2=O)c2ccccc2S1(=O)=O | 22 | Ki [1]: 14.7 µM |
| O=C1NC(=O)/C(=C2\CN(Cc3ccc(Br)cc3)S(=O)(=O)c3ccccc32)S1 | 65 | – |
| O=C1NC(=O)/C(=C2\CN(Cc3ccc(Cl)s3)S(=O)(=O)c3ccccc32)S1 | 33 | Ki [1]: 26.7 µM |
| O=C1NC(=O)/C(=C2\CN(CCOc3ccccc3)S(=O)(=O)c3ccccc32)S1 | > 100 | – |
| O=C1CSC(=O)N1 [THIAZOLIDINEDIONE] | – | IC50 [4]: Not Active |
